SR-BI DiI inh: inhibitors of SR-BI mediated HDL lipid uptake, primary screen, ldlA[mSR-BI] cells, fluorescence, single point; 320,000 tested, 0.96% active; Scavenger receptor class B member 1 (Mus musculus), Q61009; inhibition, % at 12.5 µM; ldlA[mSR-BI] CHO cells, DiI-HDL uptake fluorescence, 3 h;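 active = mean replicate inhibition of at least 70% and a set share of replicates each scoring 70 or more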
SR-BI DiI-HDL act: activators of SR-BI mediated DiI-HDL uptake, primary screen, ldlA[mSR-BI] CHO cells, DiI fluorescence; 320,000 tested, 0.096% active; 3 h; 100 = double the neutral-control signal; activation, % at 12.5 µM;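 active = mean replicate activation of at least 60% and every replicate at or above 60%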
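System: LDL receptor-deficient CHO ldlA cells overexpressing murine SR-BI | Timing: 3 h uptake period with compound, 37 °C | Medium: HEPES-buffered (25 mM, pH 7.4) F12 plus 0.5% BSA | Dosing: Single-point compound dose | Signal: Bottom-read fluorescence, 550/595 nm | Read-out: Retained DiI signal reflecting DiI-HDL uptake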
MIN6 prolif: inducers of MIN6 beta-cell proliferation, primary screen, ATP luminescence, uHTS | AID 2380, 2010 | 330,000 tested, 0.29% active | MIN6 cells proliferation, ATPlite luminescence, 48 h; cells starved in 0.2% serum; 100% = growth in 10% serum | proliferation, % at 10 µM;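 active = compounds whose signal lies at least 3.5 SD above the mean of all wells on their plate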
Ins promoter up: insulin promoter activators in MIN6 cells, imaging, high-content screening, mouse beta cells; MIN6 insulin promoter-GFP reporter; active compounds read high; z-score at 5 µM; 190,000 tested, 0.3% active;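 active = z-score above 3 at 5 µM with at least 500 cells counted in the well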
Calb FLC: C. albicans growth inhibition with fluconazole, primary screen, CaCi-2 strain, Alamar Blue fluorescence. C. albicans CaCi-2 + fluconazole, 48 h. growth inhibition, % (test concentration not listed). 300,000 tested, 0.57% active. AID 1979, 2009;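 active = growth inhibition above about 58% in most replicates, limit read from the data, passing the limit was not always enough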;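 note: all wells also contain fluconazole at 8 µg/ml as a sub-toxic cotreatment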
HTR2A ag: mouse Htr2a agonists via beta-arrestin recruitment, primary screen, cell-based, luminescence. CHO-K1 mHTR2A beta-arrestin complementation; percent of 30 µM serotonin response. activation, % at 7.6 µM. 360,000 tested, 0.66% active. AID 624169, 2012;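 active = activation above a run cutoff, the mean activation of all tested compounds plus 3 SD, cut at about 14% in these data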
Target sequence (P35363 whole entry, looked up): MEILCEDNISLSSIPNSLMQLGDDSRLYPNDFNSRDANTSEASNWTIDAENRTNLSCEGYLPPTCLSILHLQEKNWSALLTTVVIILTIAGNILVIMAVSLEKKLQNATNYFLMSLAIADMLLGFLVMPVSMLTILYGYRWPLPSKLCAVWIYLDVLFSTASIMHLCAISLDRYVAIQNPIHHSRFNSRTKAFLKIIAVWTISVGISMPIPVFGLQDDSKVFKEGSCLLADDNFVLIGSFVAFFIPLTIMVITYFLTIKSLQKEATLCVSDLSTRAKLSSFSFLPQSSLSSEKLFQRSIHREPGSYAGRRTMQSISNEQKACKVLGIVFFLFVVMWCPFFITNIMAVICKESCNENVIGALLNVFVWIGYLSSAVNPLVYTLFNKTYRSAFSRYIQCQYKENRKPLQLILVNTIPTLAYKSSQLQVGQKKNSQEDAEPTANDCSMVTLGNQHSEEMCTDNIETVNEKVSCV
MOR ag counter: OPRM1 agonists via beta-arrestin recruitment, confirmation, counter-screen for mouse HTR2A agonist project, cell-based, luminescence, single concentration | shares compounds with HTR2A ag | 2,300 tested, 5.3% active | U2OS OPRM1 beta-arrestin PathHunter; DMSO 0%, DAMGO 9.3 µM 100% | AID 624380, 2012 | activation, % at 9.3 µM;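 active = mean activation above the mean of DMSO-only wells plus 3 SD, cut at about 0.5% in these data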
m5-HT2A ag conf: mouse HTR2A agonists, beta-arrestin recruitment, confirmation, cell-based, luminescence, CHO-K1 PathHunter, triplicate. DMSO 0%, 30 µM serotonin 100%. 2,300 tested, 19% active. activation, % at 7.6 µM. shares compounds with HTR2A ag;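 active = mean activation across triplicates above the hit threshold derived in the original primary screen, cut at about 15% in these data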
Hits are given with their value; – = inactive; · = not tested or not shown; ! = not confirmed by another sample. A selection: hits, their analogues and other compounds. The true share with any hit is near 2.4%.

SMILES | SR-BI DiI inh | SR-BI DiI-HDL act | MIN6 prolif | Ins promoter up | Calb FLC | HTR2A ag | MOR ag counter | m5-HT2A ag conf
CN(Cc1cccc(Cl)c1Cl)C(=O)CCNC(=O)c1ccco1 | – | – | – | · | · | – | · | ·
COc1ccc(CCNC(=O)c2cccc(S(=O)(=O)N3CCOCC3)c2)cc1OC | – | – | – | · | · | 15.9 | – | –
Cc1onc(-c2ccccc2Cl)c1C(=O)OCC(=O)N1CCN(c2ccccc2)CC1 | – | – | – | · | – | – | · | ·
CCCc1nc2nc(C)c(NS(=O)(=O)c3ccc(CC(C)C)cc3)c(=O)n2[nH]1 | · | · | – | · | – | 16 | – | –
COc1ccccc1NC(=O)c1ccc2nc(C)sc2c1 | – | – | – | · | – | – | · | ·
O=C(CCNS(=O)(=O)c1ccccc1)N1CCN(C(c2ccccc2)c2ccccc2)CC1 | – | – | – | · | – | – | · | ·
CCc1ccccc1NC(=O)CN1CCN(CC(=O)Nc2ccc3c(c2)OC2(CCCCC2)O3)CC1 | – | – | · | · | · | – | · | ·
COC(=O)Cn1c2nc3ccccc3nc2c2cccc(C)c21 | – | – | – | · | – | – | · | ·
CCOc1ccccc1-c1nc(CN2CCN(C(=O)c3ccco3)CC2)c(C)o1 | – | – | – | · | – | – | · | ·
Cc1ccc(C(=O)OCC(=O)NCCN2C(=O)CSC2=O)cc1[N+](=O)[O-] | – | – | – | · | · | – | · | ·
O=c1[nH]c(C2CCN(S(=O)(=O)c3ccc(F)cc3)CC2)nc2c1nnn2Cc1ccc2c(c1)OCCO2 | – | – | – | · | – | 15.3 | – | –
CC(=O)Nc1ccc(C(=O)OCC(=O)NC2CCCCCC2)cc1 | · | · | · | · | · | – | · | ·
CC1CC(C)CN(CCOc2cccc(Cl)c2Cl)C1 (stereo not given) | – | – | – | – | – | 29.7 | – | 78.0
CNC(=O)/C(C#N)=C/c1c(N2CCN(c3cccc(Cl)c3)CC2)nc2c(C)cccn2c1=O | – | – | – | · | – | 19 | – | –
Cc1cccc2nc(-c3ccccc3)nc(N[C@@H](CO)c3ccccc3)c12 | – | – | – | · | – | – | · | ·
CCOC(=O)N1CCN(Cc2ccc(OCC(O)CN3CCCCC3)cc2)CC1 (stereo not given) | · | · | – | · | – | 33 | – | 71
CCc1ccc(OCC(O)CN2CCN(c3ccccc3)CC2)cc1 (stereo not given) | – | – | – | – | – | 15! | – | 29
O=C(COC(=O)c1cc(NS(=O)(=O)c2cccs2)ccc1O)Nc1ccccc1 | – | – | – | · | – | – | · | ·
CCCCN1C(=O)C(=O)N(CC(=O)Nc2sc(CC)cc2C(=O)OCC)C1=O | – | – | – | · | · | – | · | ·
COc1ccc(S(=O)(=O)N2CCCCC2)cc1NC(=O)c1ccc(OC)c(OC)c1 | – | – | – | · | · | 15.3 | – | –
O=C(CNC(=O)c1ccccc1F)OCCCOC(=O)CNC(=O)c1ccccc1F | – | – | – | · | – | 15 | – | –
CN(CC(=O)Nc1ccc(Cl)cc1)C(=O)CNC(=O)c1cccs1 | – | – | – | · | · | – | · | ·
Cc1nc2sc(C(c3ccccc3)N3CCN(CCO)CC3)c(O)n2n1 (stereo not given) | – | – | – | – | – | 32 | – | –
CC(C)c1ccc(O)c(NC(=O)c2cccnc2)c1 | – | – | – | – | – | – | · | ·
Cc1nnc(SCC(=O)Nc2cc(Cl)ccc2Cl)n1CC1CCCO1 (stereo not given) | – | – | – | · | – | 17 | – | –
SMILES | SR-BI DiI inh | SR-BI DiI-HDL act | MIN6 prolif | Ins promoter up | Calb FLC | HTR2A ag | MOR ag counter | m5-HT2A ag conf
CN(CC(=O)Nc1ccc(F)c(F)c1F)C(=O)CN1C(=O)C2CCCCC2C1=O (stereo not given) | – | – | – | · | – | 15.4 | – | –
CCOC(=O)N1CCN(Cc2ccc3c(c2)OCO3)CC1 | – | – | – | · | – | 37 | – | 107
c1ccc(N2CCN(Cc3ccc4c(c3)OCO4)CC2)nc1 | · | · | – | · | – | 31.7 | – | 113.2
O=C(NCCc1ccccc1)c1ccco1 | – | – | – | – | – | – | · | ·
Cc1ccc(C(=O)N2CCN(Cc3ccc4c(c3)OCO4)CC2)o1 | – | – | – | – | – | 20 | – | –
CC(C)CNc1ncnc2c1ncn2[C@H]1CN(C2CCCC2)C[C@@H](CO)O1 | · | · | · | · | · | – | · | ·
COc1cc(CCC(=O)Nc2ccc(Br)c(C(F)(F)F)c2)cc(OC)c1OC | – | – | – | – | – | – | · | ·
CC(C)N1C(=O)c2ccccc2NC(=O)C1C(=O)NCc1cccc(C(F)(F)F)c1 (stereo not given) | · | · | · | · | · | – | · | ·
Cc1cc(Cl)ccc1C(O)c1ncc(-c2ccc(C(F)(F)F)cc2)[nH]1 (stereo not given) | · | · | · | · | · | – | · | ·
O=C(NCC(c1ccco1)N1CCN(c2ccccc2F)CC1)C1CCCCC1 (stereo not given) | – | – | – | · | – | 17 | – | 48
CC(C)NC(=O)C1(C)CN(S(C)(=O)=O)CC(=O)N1CCCN1CCOCC1 (stereo not given) | · | · | · | · | · | – | · | ·
CCc1ccc2c(c1)NC(=O)C2(C)Cc1ccc(C(F)(F)F)nc1 (stereo not given) | · | · | · | · | · | – | · | ·
CN(C)CCN(C(=O)CN1C(=O)c2ccccc2C1=O)c1nc2cc3c(cc2s1)OCO3 | – | – | – | · | – | – | · | ·
CC(=O)N1CCC(N2CCN(c3ccccc3F)CC2)CC1 | – | – | – | – | – | 26 | – | 64
CC(=O)Nc1ccc(S(=O)(=O)NCCC(=O)N2CCN(C(c3ccccc3)c3ccccc3)CC2)cc1 | – | – | – | · | – | 15.9 | – | –
COC(=O)c1c(-c2ccccc2)oc2c1C(OCCO)CCC2 (stereo not given) | · | · | · | · | · | – | · | ·
O=C(Nc1ccc(N2CCOCC2)c(S(=O)(=O)Nc2ccccc2Cl)c1)c1ccccc1 | – | – | – | · | · | – | · | ·
Cc1cccc(NC(=O)CSc2nnc(-c3ccc(S(=O)(=O)N4CCOCC4)cc3)n2C)c1 | – | – | – | · | – | 28.9 | 0.8 | –
O=S1(=O)CC(N2CC=CC2)CN1Cc1cn(Cc2cccc(C(F)(F)F)c2)nn1 (stereo not given) | · | · | · | · | · | – | · | ·
CN=c1scc(-c2ccc(F)cc2)n1/N=C/c1ccc(O)c(O)c1 | 78.4 | – | – | – | · | 16.2 | – | 85.2
COc1ccc(Nc2nnc(-c3ccc(O)cc3)c3ccccc23)cc1 | – | – | – | – | – | 30.4 | – | –
COc1ccc(N2CCN(C(=O)c3ccc(CNS(=O)(=O)c4cc(C)ccc4C)cc3)CC2)cc1 | – | – | – | · | – | 25 | – | –

Assay outcomes deposited in PubChem by several laboratories.
